Several values for one entry are separate records, joined by “and”; a condition that tells them apart may be missing. Identical values can stand only once.
System: HEK-293T
Assay: Multiplex assay against HEK293T
Type: toxicity, cell-based
Details: human
Summary of the method: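 Per cents of healthy-nucleus cells form the tubulin, mitochondrial-mass and membrane-permeability phenotype values. Live cells were stained at seeding with Hoechst33342, BioTracker Green Microtubule Cytoskeleton Dye, MitoTracker Red and Annexin V Alexa Fluor 680. After compound addition they were imaged on a CQ1 microscope at 37°C and 5% CO2, and CellPathfinder machine-learning gating split them into Hoechst high-intensity objects or normal cells, normal cells into healthy, pyknosed or fragmented nuclei, and pyknosed cells into mitotic or apoptotic.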

[1] = 12 h, 1 µM, compound concentration 1 uM
[2] = 12 h, 10 µM, compound concentration 10 uM
[3] = 24 h, 1 µM, compound concentration 1 uM
[4] = 24 h, 10 µM, compound concentration 10 uM
[5] = 48 h, 1 µM, compound concentration 1 uM
[6] = 48 h, 10 µM, compound concentration 10 uM

With `CCNC1(C(N)=O)CCN(c2ncnc3c2nc(-c2ccccc2Cl)n3-c2ccc(Cl)cc2)CC1` [OTENABANT] the “Population Apoptotic (%)” value [1] was 51% and 58%, the “Population Fragmented Nuclei (%)” value [1] was 8% and the “Population Healthy Nuclei (%)” value [1] was 80% and 76%. For the same compound, the “Population Hoechst High Intensity Objects (%)” value [1] was 10% and 6%, the “Population Membrane Permeable-Phenotype (%)” value [1] was 0% and the “Population Mitochondria Different-Phenotype (%)” value [1] was 48% and 66%. For the same compound, the “Population Mitotic Cells (%)” value [1] was 48% and 41%, the “Population Normal (%)” value [1] was 89% and 93% and the “Population Pyknosed Nuclei (%)” value [1] was 10% and 15%. For the same compound, the “Population Tubulin-Different-Phenotype (%)” value [1] was 52% and 44%, the “Total Cell Count” value [1] was 401 and 333 and the “Population Apoptotic (%)” value [2] was 46% and 63%. The “Population Fragmented Nuclei (%)” value [2] was 3% and 4%, the “Population Healthy Nuclei (%)” value [2] was 74% and 67% and the “Population Hoechst High Intensity Objects (%)” value [2] was 16% and 9%. For the same compound, the “Population Membrane Permeable-Phenotype (%)” value [2] was 0%, the “Population Mitochondria Different-Phenotype (%)” value [2] was 82% and 96% and the “Population Mitotic Cells (%)” value [2] was 53% and 36%. For the same compound, the “Population Normal (%)” value [2] was 83% and 90%, the “Population Pyknosed Nuclei (%)” value [2] was 22% and 27% and the “Population Tubulin-Different-Phenotype (%)” value [2] was 50% and 43%. For the same compound, the “Total Cell Count” value [2] was 381 and 251, the “Population Apoptotic (%)” value [3] was 49% and 40% and the “Population Fragmented Nuclei (%)” value [3] was 8% and 12%. The “Population Healthy Nuclei (%)” value [3] was 80% and 75%, the “Population Hoechst High Intensity Objects (%)” value [3] was 5% and the “Population Membrane Permeable-Phenotype (%)” value [3] was 0%. For the same compound, the “Population Mitochondria Different-Phenotype (%)” value [3] was 43% and 47%, the “Population Mitotic Cells (%)” value [3] was 50% and 59% and the “Population Normal (%)” value [3] was 94%. For the same compound, the “Population Pyknosed Nuclei (%)” value [3] was 11%, the “Population Tubulin-Different-Phenotype (%)” value [3] was 44% and 41% and the “Total Cell Count” value [3] was 474 and 442. For the same compound, the “Population Apoptotic (%)” value [4] was 40% and 64%, the “Population Fragmented Nuclei (%)” value [4] was 8% and 6% and the “Population Healthy Nuclei (%)” value [4] was 71% and 77%. The “Population Hoechst High Intensity Objects (%)” value [4] was 17% and 13%, the “Population Membrane Permeable-Phenotype (%)” value [4] was 1% and 0% and the “Population Mitochondria Different-Phenotype (%)” value [4] was 79% and 95%. For the same compound, the “Population Mitotic Cells (%)” value [4] was 59% and 35%, the “Population Normal (%)” value [4] was 82% and 86% and the “Population Pyknosed Nuclei (%)” value [4] was 19% and 15%. The “Population Tubulin-Different-Phenotype (%)” value [4] was 56% and 53%, the “Total Cell Count” value [4] was 452 and 283 and the “Population Apoptotic (%)” value [5] was 34% and 32%. The “Population Fragmented Nuclei (%)” value [5] was 12% and 8%, the “Population Healthy Nuclei (%)” value [5] was 78% and 82% and the “Population Hoechst High Intensity Objects (%)” value [5] was 4%. For the same compound, the “Population Membrane Permeable-Phenotype (%)” value [5] was 1% and 0%, the “Population Mitochondria Different-Phenotype (%)” value [5] was 29% and 30% and the “Population Mitotic Cells (%)” value [5] was 65% and 68%. For the same compound, the “Population Normal (%)” value [5] was 95%, the “Population Pyknosed Nuclei (%)” value [5] was 9% and 8% and the “Population Tubulin-Different-Phenotype (%)” value [5] was 30%. For the same compound, the “Total Cell Count” value [5] was 766 and 604, the “Population Apoptotic (%)” value [6] was 52% and 70% and the “Population Fragmented Nuclei (%)” value [6] was 13% and 10%. The “Population Healthy Nuclei (%)” value [6] was 71% and 77%, the “Population Hoechst High Intensity Objects (%)” value [6] was 16% and 14% and the “Population Membrane Permeable-Phenotype (%)” value [6] was 2% and 0%. For the same compound, the “Population Mitochondria Different-Phenotype (%)” value [6] was 78% and 89%, the “Population Mitotic Cells (%)” value [6] was 47% and 29% and the “Population Normal (%)” value [6] was 83% and 85%. For the same compound, the “Population Pyknosed Nuclei (%)” value [6] was 15% and 12%, the “Population Tubulin-Different-Phenotype (%)” value [6] was 66% and 57% and the “Total Cell Count” value [6] was 560 and 325.

For `O=C1COc2nccc(-c3ccccc3F)c2CN1Cc1cc(C(F)(F)F)cc(C(F)(F)F)c1`, the “Population Apoptotic (%)” value [1] was 31% and 51%, the “Population Fragmented Nuclei (%)” value [1] was 8% and 4% and the “Population Healthy Nuclei (%)” value [1] was 80% and 83%. The “Population Hoechst High Intensity Objects (%)” value [1] was 5% and 10%, the “Population Membrane Permeable-Phenotype (%)” value [1] was 0% and the “Population Mitochondria Different-Phenotype (%)” value [1] was 41% and 67%. The “Population Mitotic Cells (%)” value [1] was 68% and 48%, the “Population Normal (%)” value [1] was 94% and 89% and the “Population Pyknosed Nuclei (%)” value [1] was 10% and 11%. For the same compound, the “Population Tubulin-Different-Phenotype (%)” value [1] was 27% and 20%, the “Total Cell Count” value [1] was 397 and 333 and the “Population Apoptotic (%)” value [2] was 38% and 57%. For the same compound, the “Population Fragmented Nuclei (%)” value [2] was 10% and 8%, the “Population Healthy Nuclei (%)” value [2] was 76% and 79% and the “Population Hoechst High Intensity Objects (%)” value [2] was 9% and 5%. For the same compound, the “Population Membrane Permeable-Phenotype (%)” value [2] was 0%, the “Population Mitochondria Different-Phenotype (%)” value [2] was 67% and 76% and the “Population Mitotic Cells (%)” value [2] was 61% and 42%. For the same compound, the “Population Normal (%)” value [2] was 90% and 94%, the “Population Pyknosed Nuclei (%)” value [2] was 13% and 12% and the “Population Tubulin-Different-Phenotype (%)” value [2] was 68% and 39%. For the same compound, the “Total Cell Count” value [2] was 475 and 382, the “Population Apoptotic (%)” value [3] was 21% and 59% and the “Population Fragmented Nuclei (%)” value [3] was 8% and 5%. The “Population Healthy Nuclei (%)” value [3] was 84% and 87%, the “Population Hoechst High Intensity Objects (%)” value [3] was 3% and 8% and the “Population Membrane Permeable-Phenotype (%)” value [3] was 0%. The “Population Mitochondria Different-Phenotype (%)” value [3] was 32% and 39%, the “Population Mitotic Cells (%)” value [3] was 78% and 40% and the “Population Normal (%)” value [3] was 96% and 91%. For the same compound, the “Population Pyknosed Nuclei (%)” value [3] was 7% and 6%, the “Population Tubulin-Different-Phenotype (%)” value [3] was 23% and 12% and the “Total Cell Count” value [3] was 517 and 428. For the same compound, the “Population Apoptotic (%)” value [4] was 52% and 36%, the “Population Fragmented Nuclei (%)” value [4] was 10% and 7% and the “Population Healthy Nuclei (%)” value [4] was 76% and 79%. For the same compound, the “Population Hoechst High Intensity Objects (%)” value [4] was 5%, the “Population Membrane Permeable-Phenotype (%)” value [4] was 0% and the “Population Mitochondria Different-Phenotype (%)” value [4] was 71% and 72%. The “Population Mitotic Cells (%)” value [4] was 47% and 63%, the “Population Normal (%)” value [4] was 94% and the “Population Pyknosed Nuclei (%)” value [4] was 13% and 12%. The “Population Tubulin-Different-Phenotype (%)” value [4] was 68% and 44%, the “Total Cell Count” value [4] was 520 and 492 and the “Population Apoptotic (%)” value [5] was 27% and 38%. The “Population Fragmented Nuclei (%)” value [5] was 13% and 9%, the “Population Healthy Nuclei (%)” value [5] was 80% and 81% and the “Population Hoechst High Intensity Objects (%)” value [5] was 2% and 4%. The “Population Membrane Permeable-Phenotype (%)” value [5] was 0%, the “Population Mitochondria Different-Phenotype (%)” value [5] was 29% and 23% and the “Population Mitotic Cells (%)” value [5] was 72% and 61%. For the same compound, the “Population Normal (%)” value [5] was 97% and 95%, the “Population Pyknosed Nuclei (%)” value [5] was 6% and 8% and the “Population Tubulin-Different-Phenotype (%)” value [5] was 14% and 12%. For the same compound, the “Total Cell Count” value [5] was 743 and 574, the “Population Apoptotic (%)” value [6] was 44% and 56% and the “Population Fragmented Nuclei (%)” value [6] was 13% and 11%. For the same compound, the “Population Healthy Nuclei (%)” value [6] was 75% and 80%, the “Population Hoechst High Intensity Objects (%)” value [6] was 3% and 2% and the “Population Membrane Permeable-Phenotype (%)” value [6] was 0%. The “Population Mitochondria Different-Phenotype (%)” value [6] was 63% and 51%, the “Population Mitotic Cells (%)” value [6] was 55% and 43% and the “Population Normal (%)” value [6] was 96% and 97%. The “Population Pyknosed Nuclei (%)” value [6] was 11% and 7%, the “Population Tubulin-Different-Phenotype (%)” value [6] was 46% and 25% and the “Total Cell Count” value [6] was 713 and 669.

Reference: ChEMBL document CHEMBL5724801, “EUbOPEN Chemogenomics Library - Multiplex” (2024)
